This is an account of results in ChEMBL document CHEMBL4513216, “Probing the Open Global Health Chemical Diversity Library for Multistage-Active Starting Points for Next-Generation Antimalarials” (ACS Infect Dis, 2020).

The data set can be described thus: Toxicity liver stage against HepG2, at 10uM. Format: cell-based. Further details: test concentration 10 uM, cell line HepG2-A16-CD81EGFP. The note with it: human, HepG2-A16-CD81EGFP cells; read-out: INHIBITION
Summed up:
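Uninfected HepG2-A16-CD81EGFP cells, 3 × 10^3 per well, 1536-well, plated on prespotted compound at 10 μM final, parasite-free screening media added to match infected plates; puromycin 10 μM positive, DMSO 0.5% negative; run in parallel with 48 h PbLuc assay at 37 °C, 5% CO2; viability by CellTiter-Glo luminescence, normalized to controls.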
For the molecule `COc1ccc2c(c1)CN(C)C(=O)CCN2CC(O)C(C)(C)C` (stereo unspecified), the cytotoxicity at 10 µM worked out at 4.17%.

As to `NC(=O)CN1CC[C@@]2(O)CCCC[C@H]2[C@@H]1c1ccc2c(c1)OCO2`, the cytotoxicity at 10 µM was 3.26%.

In the case of `CC(C)c1ccc2c(c1)C1(CC(=O)Nc3[nH]ncc31)C(=O)N2C` (stereo unspecified), the cytotoxicity at 10 µM is -0.582%.

For `CCCN1CCc2nc(SCc3ccccc3)[nH]c(=O)c2C1`, the cytotoxicity at 10 µM worked out at 0.279%.

For the molecule `CCSc1ccccc1C(=O)NCCn1nc(C(F)(F)F)n(C)c1=O`, the cytotoxicity at 10 µM was 6.83%.

Regarding `O=C(CN1CCC(c2nnc(C(F)(F)F)o2)CC1)Nc1cccc(Cl)c1`, the cytotoxicity at 10 µM is -1.53%.

Regarding `COc1cc(C(=O)NCCc2ccc(Cl)cc2)on1`, the cytotoxicity at 10 µM is -0.295%.

Take `CCOc1ncc(NC(=O)c2ccco2)c(OCC)n1`: the cytotoxicity at 10 µM is -1.76%.

For the molecule `CCN(CC)c1ncc(S(=O)(=O)c2cccc(C)c2)c(N)n1`, the cytotoxicity at 10 µM was -0.707%.

Take `Cc1cc(C(F)(F)F)nn1CCCNC(=O)C1CCC1`: the cytotoxicity at 10 µM is -12.2%.

Take `Cc1c(Cn2cc(Cl)c(N)n2)cnn1C`: the cytotoxicity at 10 µM was -5.18%.

Regarding `CCCc1nc(NCCCn2ccnc2)c2c(n1)c(C)nn2CC`, the cytotoxicity at 10 µM came to 8.26%.

Regarding `Cc1sc(Oc2ccccc2Cl)nc1C(=O)O`, the cytotoxicity at 10 µM worked out at 1.95%.

For the molecule `CC1(c2ncc(CN3CCOCC3)cn2)CCCCO1` (stereo unspecified), the cytotoxicity at 10 µM is 6.08%.

Consider `CN(C)Cc1cnc(C2CCN(C(=O)c3ccc(F)cc3)C2)[nH]1` (stereo unspecified), for which the cytotoxicity at 10 µM is -1.92%.

With `Nc1cc(-c2c[nH]nc2C2CCCN2CCCc2ccccc2)ccn1` (stereo unspecified), the cytotoxicity at 10 µM came to 3.75%.

In the case of `COc1ccc(C2(NC(=O)c3ccc(=O)n(C)n3)CCCC2)cc1`, the cytotoxicity at 10 µM is -0.308%.

Consider `Cc1cc(C)n(CC2CCCN2Cc2ccc(F)cc2C#N)n1` (stereo unspecified), for which the cytotoxicity at 10 µM is 7.77%.

On to `CCN(CC(O)c1ccc(C)cc1)C(=O)NC(C)C` (stereo unspecified), for which the cytotoxicity at 10 µM is -7.74%.

On to `COc1ccncc1NC(=O)C1(c2ccc(F)cc2)CCC1`, for which the cytotoxicity at 10 µM came to 1.52%.

Consider `CCC(CNC(=O)c1cccc(S(=O)(=O)NC)c1)N1CCCC1` (stereo unspecified), for which the cytotoxicity at 10 µM is -4.18%.

Take `Cc1ccccc1C(NC(=O)CCCS(C)(=O)=O)C(C)(C)C` (stereo unspecified): the cytotoxicity at 10 µM is -9.4%.

For `COc1ccc(CNC2CCC(O)CC2)cc1OCCCC#N` (stereo unspecified), the cytotoxicity at 10 µM was -2.56%.

On to `Cc1nnc(NCC(c2ccco2)N2CCCCC2)c(C#N)c1C` (stereo unspecified), for which the cytotoxicity at 10 µM is -5.23%.

Regarding `CC(C)c1nc(C2CCCN(c3nccc(C(F)(F)F)n3)C2)no1` (stereo unspecified), the cytotoxicity at 10 µM is 5.83%.

As for `COCCn1ccc(NCc2scnc2C)n1`, the cytotoxicity at 10 µM was -2.9%.

`N#CCCN(CCC#N)C(=O)c1ccc(COc2ccccc2C#N)o1`: the cytotoxicity at 10 µM is -16.6%.

On to `Cc1nn(CCO)c(C)c1CNC1CCCCc2ccccc21` (stereo unspecified), for which the cytotoxicity at 10 µM is -2.42%.

Take `N#Cc1cccc(CNC(=O)NC2CCN(CC(F)F)CC2)c1`: the cytotoxicity at 10 µM came out at 4.16%.

Regarding `Cc1n[nH]c(C2CN(C(=O)c3ccc4c(c3)COC4)CCO2)n1` (stereo unspecified), the cytotoxicity at 10 µM turned out to be 17.4%.

With `CN1CCC(N(C)C(=O)CCc2ccc(F)c(F)c2)C1=O` (stereo unspecified), the cytotoxicity at 10 µM is -17.7%.

Consider `O=C1NCCCCC1NS(=O)(=O)N1CCCCCC1` (stereo unspecified), for which the cytotoxicity at 10 µM amounted to 4.15%.

As for `CN(C)S(=O)(=O)c1ccc(CSCC(=O)NC(C)(C)C)o1`, the cytotoxicity at 10 µM is -1.82%.

In the case of `CCC1c2ccccc2CCN1CCNS(C)(=O)=O` (stereo unspecified), the cytotoxicity at 10 µM was found to be 5.56%.

As for `Cn1cc(C(=O)O)c(-c2ccc(F)cc2F)n1`, the cytotoxicity at 10 µM is -4.03%.

Take `Cc1cc(C(=O)Nc2ccn(CCCN3CCCC3)n2)c(C)o1`: the cytotoxicity at 10 µM was -7.12%.

With `COc1ccccc1CNC(=O)C1=NN(c2ccc(C)cc2)C(=O)CN1`, the cytotoxicity at 10 µM came out at 25.1%.

Take `C[S+]([O-])CCCNC(=O)c1cc(Br)c2c(c1)OCCO2` (stereo unspecified): the cytotoxicity at 10 µM stood at 16.9%.

With `Cc1cc(C(=O)N2CCCC(n3ccnc3C)C2)c(C)s1` (stereo unspecified), the cytotoxicity at 10 µM is -16%.

For the molecule `CC(C)N1CCO[C@H]2CN(C(=O)c3ccc(N(C)C)cc3)C[C@H]21`, the cytotoxicity at 10 µM is 3.19%.

Consider `CCc1c(C(=O)N2CCC3(CC(=O)NC3=O)C2)csc1C` (stereo unspecified), for which the cytotoxicity at 10 µM was 1.62%.

Turning to `CN(C)C(=O)c1cn2cc(-c3cccc(Cl)c3)n(CC3CC3)c(=O)c2n1`, the cytotoxicity at 10 µM was -1.62%.

With `Cc1cccc(CN2CCN(C(=O)c3cc(Cl)c[nH]c3=O)CC2)c1`, the cytotoxicity at 10 µM was 1.47%.

Take `NC(=O)N1CCCC(C(=O)N2CCc3c(nc(CC4CC4)[nH]c3=O)C2)C1` (stereo unspecified): the cytotoxicity at 10 µM is -13.8%.

Regarding `Cc1n[nH]c(C)c1CCNC(=O)Nc1ccc2c(c1)COC2`, the cytotoxicity at 10 µM is -20.4%.

For `CC(=O)N1C[C@H](NS(=O)(=O)Cc2cccc(Cl)c2)[C@@H](C(C)C)C1`, the cytotoxicity at 10 µM is -1.73%.

Consider `Cc1cc2nc(C(C)C)cc(N3CCC(N(C)C)C3)n2n1` (stereo unspecified), for which the cytotoxicity at 10 µM is -3.88%.

For `Cc1cccnc1N1CCN(C(=O)C(C)n2ccnc2C(C)C)CC1` (stereo unspecified), the cytotoxicity at 10 µM is -10.3%.

Turning to `CCc1cnc(N)nc1NC(C)c1cnn(C)c1` (stereo unspecified), the cytotoxicity at 10 µM is -0.333%.

As for `Cc1ocnc1C(=O)N1CCN(Cc2ccccc2)[C@@H]2CS(=O)(=O)C[C@@H]21`, the cytotoxicity at 10 µM was -1.26%.

In the case of `Cc1nc(CN(C)C(=O)c2cc(C)sc2NC(=O)C(C)(C)C)no1`, the cytotoxicity at 10 µM was determined as 3.81%.

Regarding `O=C(Cc1ccncc1)N(CCO)CCSc1ccc(Cl)cc1`, the cytotoxicity at 10 µM stood at 2.59%.

As to `O=C(c1ccccc1C(F)(F)F)N1CC[C@@H](N2CCC(O)CC2)[C@H](O)C1`, the cytotoxicity at 10 µM was -2.49%.

Turning to `Cc1ccc(C(=O)N2C[C@@H](NS(C)(=O)=O)[C@H](C(C)C)C2)cc1O`, the cytotoxicity at 10 µM was -2.62%.

For the molecule `Cc1ccc(N2CCN(C(=O)C3CN(C)C(=O)N3)CC2=O)cc1` (stereo unspecified), the cytotoxicity at 10 µM is -2.61%.

For `CCCn1ncc(C(=O)N(Cc2cccnc2)C[C@@H]2CCC(=O)N2)c1C`, the cytotoxicity at 10 µM was found to be 7.69%.

`COCCN(C)C(C(=O)O)c1cc(Cl)ccc1OC` (stereo unspecified): the cytotoxicity at 10 µM is -6.92%.

As to `CNc1cc(C)nc(N2CCC3(CC2)[C@H](O)C[C@@H]3O)n1`, the cytotoxicity at 10 µM was -17.5%.

`CCOc1ccccc1-n1c(-c2cn(CC)nc2C)n[nH]c1=O`: the cytotoxicity at 10 µM was 2.81%.

In the case of `Cc1cc(C(=O)N2C[C@@H](CN3CCCCC3)[C@@H](CO)C2)ccc1O`, the cytotoxicity at 10 µM was determined as 0.251%.

With `CCCc1ncc(CN(CCOC)Cc2cccs2)cn1`, the cytotoxicity at 10 µM is -0.683%.

Consider `Cc1cccc2c1nc(COCC(=O)O)n2-c1ccsc1`, for which the cytotoxicity at 10 µM was -0.793%.

Consider `CNC(=O)[C@@H]1C[C@H](N)CN1S(=O)(=O)c1cc(C)c(Cl)cc1C`, for which the cytotoxicity at 10 µM was -0.869%.

Turning to `Cc1cc(NC(=O)CNCc2csc(-c3ncccn3)n2)ccc1Cl`, the cytotoxicity at 10 µM was -7.21%.

For `O=C1CC(NCc2ccccn2)CN1CCc1ccc(F)cc1` (stereo unspecified), the cytotoxicity at 10 µM was 7.18%.

On to `O=C(CCCn1ccnc1)N1CCC2(CC1)[C@H](O)C[C@@H]2OCCO`, for which the cytotoxicity at 10 µM came out at 3.31%.

As to `O=C1N(Cc2cccc(F)c2F)CCCC1(O)CN1CCCOCC1` (stereo unspecified), the cytotoxicity at 10 µM turned out to be 18.3%.

Take `Cc1ccc(NC2CCN(C(=O)c3ccc4c(c3)CCC4)CC2)nn1`: the cytotoxicity at 10 µM was -8.19%.

For the molecule `Cc1cc(C)c(CNC(=O)N(C)Cc2cccc(F)c2)c(=O)[nH]1`, the cytotoxicity at 10 µM was -1.62%.

`c1ccc(-c2nc(CN3CCOC(Cn4cncn4)C3)cs2)cc1` (stereo unspecified): the cytotoxicity at 10 µM was -4.33%.

For the molecule `CC(C)(C)c1n[nH]c(C2CN(C(=O)CCc3ccco3)CCO2)n1` (stereo unspecified), the cytotoxicity at 10 µM is -8.24%.

With `Cn1nccc1C(=O)Nc1cc(C(F)(F)F)c[nH]c1=O`, the cytotoxicity at 10 µM was -6.54%.

As to `COc1cc(CNCCn2cc(C)cn2)cc2c1OCCO2`, the cytotoxicity at 10 µM was -9.07%.

Take `c1ccc(-c2nc(CN3CCCC3Cn3cncn3)no2)cc1` (stereo unspecified): the cytotoxicity at 10 µM is -7.22%.

Consider `CC(=O)NCc1ccc(C(=O)NC2CCc3nc(C)cn3C2)o1` (stereo unspecified), for which the cytotoxicity at 10 µM was -3.81%.

On to `Cc1nccn1C1CCCN(C(=O)c2ccnc(-n3ccnc3)c2)C1` (stereo unspecified), for which the cytotoxicity at 10 µM was found to be 0.998%.

On to `COCCN1CCC(CNCc2c[nH]nc2C(C)(C)C)CC1`, for which the cytotoxicity at 10 µM was -17%.

In the case of `Cc1cccc(CN(C)Cc2nc3c(cnn3C)c(=O)[nH]2)c1`, the cytotoxicity at 10 µM was -8.08%.

For the molecule `CCn1cc(NC(=O)NCC(c2cccc(F)c2)N(C)C)cn1` (stereo unspecified), the cytotoxicity at 10 µM amounted to 0.633%.

`CCC(O)CN1CCN(C(=O)c2cccn2Cc2ccccc2)CC1` (stereo unspecified): the cytotoxicity at 10 µM was -8.03%.

Turning to `CCNC(c1cccnc1)c1ccc(F)c(F)c1` (stereo unspecified), the cytotoxicity at 10 µM is 1.03%.

`C1CC(c2noc(C3CC3)n2)CN(Cc2noc(C3CC3)n2)C1` (stereo unspecified): the cytotoxicity at 10 µM is -5.16%.

With `COCc1nc(C(=O)N2CCCC(n3cccn3)C2)cs1` (stereo unspecified), the cytotoxicity at 10 µM is -7.42%.

For `CC(NC(=O)NCc1ccc(Cl)s1)c1ccccn1` (stereo unspecified), the cytotoxicity at 10 µM came to 1.64%.

Consider `Cc1noc(C(C)C)c1C(=O)N1CCCN(Cc2cscn2)CC1`, for which the cytotoxicity at 10 µM is -3.56%.

Take `CCc1nnc(CN2CCN(C(=O)c3ccccn3)CC2)o1`: the cytotoxicity at 10 µM came to 3.49%.

As for `Cc1oc(-c2ccco2)nc1CC(=O)N1CCN(C2CCC2)CC1`, the cytotoxicity at 10 µM stood at 4.33%.

`CCC(CO)NCc1ccc(-c2ccc(Cl)cc2)o1` (stereo unspecified): the cytotoxicity at 10 µM came to 5.24%.

`c1ccc(OC[C@]23COC[C@H]2CN(Cc2ccoc2)C3)nc1`: the cytotoxicity at 10 µM was -8.63%.

With `O=C(C1CCOC1)N1C[C@H]2CN(Cc3cccnc3)C(=O)[C@H]2C1` (stereo partly specified), the cytotoxicity at 10 µM was -108%.

For `O=C(CN1CCN(CC(O)C2CC2)CC1)NCc1ccccc1Cl` (stereo unspecified), the cytotoxicity at 10 µM was determined as 5.23%.

As to `CN1C(=O)C2(CCN(S(C)(=O)=O)CC2)c2cc(F)ccc21`, the cytotoxicity at 10 µM is -106%.

In the case of `CCOc1ncccc1Cn1cc2[nH]cccc-2c1=O`, the cytotoxicity at 10 µM came out at 1.93%.

Consider `Cc1cccc(C(=O)N2C[C@@H]3CC[C@H]2CN(S(=O)(=O)N(C)C)C3)n1`, for which the cytotoxicity at 10 µM stood at 7.4%.

For `O=C1C[C@@H]2CC[C@H](CN1)N2C1CSCCSC1`, the cytotoxicity at 10 µM was -2.26%.

In the case of `O=C(c1ccco1)N1C2CCC(O)(CC2)C1CN1CCOCC1` (stereo unspecified), the cytotoxicity at 10 µM was found to be 6.93%.
